Source: ChEMBL document CHEMBL4715934, “Discovery of Imidazopyridines as Potent Inhibitors of Indoleamine 2,3-Dioxygenase 1 for Cancer Immunotherapy” (ACS Med Chem Lett, 2021)
Each block holds one molecule with its values, some of them ahead of it.

Assays:
PXR (NR1I2) = target: T1, PXR (NR1I2) (Homo sapiens, UniProt O75469); assay: Transactivation of PXR (unknown origin) assessed as CYP450 induction relative to rifampicin
T1 sequence (O75469 whole entry): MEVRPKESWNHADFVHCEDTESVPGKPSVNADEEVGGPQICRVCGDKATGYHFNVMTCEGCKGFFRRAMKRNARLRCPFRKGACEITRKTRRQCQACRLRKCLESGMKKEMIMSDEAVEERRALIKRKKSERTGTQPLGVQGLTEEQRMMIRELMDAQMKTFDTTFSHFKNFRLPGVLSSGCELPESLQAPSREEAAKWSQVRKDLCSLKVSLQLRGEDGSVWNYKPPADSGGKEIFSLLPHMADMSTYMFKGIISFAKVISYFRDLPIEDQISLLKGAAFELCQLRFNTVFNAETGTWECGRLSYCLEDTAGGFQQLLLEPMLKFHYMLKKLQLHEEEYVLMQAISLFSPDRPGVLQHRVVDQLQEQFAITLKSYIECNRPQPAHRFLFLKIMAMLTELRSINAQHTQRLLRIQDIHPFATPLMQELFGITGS

[1] = target: Indoleamine 2,3-dioxygenase 1 (Mus musculus, UniProt P28776); assay: Inhibition of IDO1 in recombinant IFN-gamma induced mouse M109 cells incubated for 18 hrs by fluorescence microplate reader assay; format: cell-based
Summary of the method: (§1)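 HeLa (human) or M109 (murine) cells induced with IFNγ to express IDO1, then cellular IDO1 activity measured; values are the average of N = 2 unless noted.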

[2] = target: T2, Indoleamine 2,3-dioxygenase 1 (Homo sapiens, UniProt P14902); assay: Inhibition of IDO1 in IFN-gamma/LPS induced human whole blood assessed as tryptophan/kynurenine level measured after 18 hrs by RapidFire mass spectrometry; format: tissue-based
[3] = Metabolic stability in mouse liver microsomes assessed as parent compound remaining at 0.5 uM after 10 mins; format: ADME, Microsome; settings: read-out: Stabilty
Summary of the method: (§2)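 Parent compound at 0.5 μM incubated 10 min with 1 mg/mL human, mouse or rat liver microsomes; fraction of parent remaining reported; average of N = 2 unless noted.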

[4] = target: T3, Nuclear receptor subfamily 1 group I member 2 (Homo sapiens, UniProt O75469); assay: Transactivation of PXR (unknown origin) assessed as CYP450 induction
T3 sequence (O75469 whole entry): T1 sequence (O75469 whole entry)

[5] = Metabolic stability in rat liver microsomes assessed as parent compound remaining at 0.5 uM after 10 mins; format: ADME, Microsome; settings: read-out: Stabilty; summary of the method: as §2
[6] = Metabolic stability in human liver microsomes assessed as parent compound remaining at 0.5 uM after 10 mins; format: ADME, Microsome; settings: read-out: Stabilty; summary of the method: as §2
[7] = target: T2, Indoleamine 2,3-dioxygenase 1; assay: Inhibition of IDO1 in recombinant IFN-gamma induced human HeLa cells incubated for 18 hrs by fluorescence microplate reader assay; summary of the method: as §1
[8] = Induction of proliferation of human T eff cells by T cell/DC mixed lymphocyte reaction (MLR) assay
[9] = In vivo inhibition of IDO1 in mouse xenografted with human SKOV3 cells assessed as reduction in tumor kynurenine AUEC at 60 mg/kg, po qd for 5 days measured upto 24 hrs after dosing relative to vehicle treated control; format: functional; settings: SK-OV-3, po, 120 h, time 5 day
Summary of the method: (§3)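 nu/nu nude mice carrying SKOV3 tumors grown 2 weeks; dosed QD for 5 days starting day 14. On day 18, tumor sampled at 2, 6 and 24 h for drug level and kynurenine. […] Kyn reduction measured at steady state after the 5th dose, taken as area under the Kyn concentration–time curve 0–24 h versus vehicle control.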

in vivo = settings: mouse, tumor, po, 60 mg/kg
[10] = Metabolic stability assessed as cynomolgus monkey CYP-mediated metabolism by measuring half life; format: ADME, Macaca fascicularis
Cytochrome P450 2C8 = target: T4, Cytochrome P450 2C8 (Homo sapiens, UniProt P10632); assay: Inhibition of recombinant human CYP2C8; format: ADME
T4 sequence (P10632 whole entry): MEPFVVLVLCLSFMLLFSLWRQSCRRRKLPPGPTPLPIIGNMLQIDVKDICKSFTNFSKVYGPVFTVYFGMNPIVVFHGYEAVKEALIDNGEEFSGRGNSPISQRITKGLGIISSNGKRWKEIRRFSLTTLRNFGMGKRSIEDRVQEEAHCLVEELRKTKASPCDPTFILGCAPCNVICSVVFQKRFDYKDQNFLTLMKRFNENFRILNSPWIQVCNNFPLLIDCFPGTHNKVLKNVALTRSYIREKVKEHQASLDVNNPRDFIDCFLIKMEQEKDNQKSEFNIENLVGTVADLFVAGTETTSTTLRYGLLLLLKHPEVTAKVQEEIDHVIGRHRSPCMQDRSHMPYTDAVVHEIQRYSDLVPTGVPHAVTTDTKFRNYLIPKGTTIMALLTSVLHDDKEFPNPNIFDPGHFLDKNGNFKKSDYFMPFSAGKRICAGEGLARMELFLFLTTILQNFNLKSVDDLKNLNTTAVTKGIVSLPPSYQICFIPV

Cytochrome P450 3A4 = Cytochrome P450 3A4 (Homo sapiens, UniProt P08684); assay: Inhibition of recombinant human CYP3A4; format: ADME
[11] = Metabolic stability assessed as rat CYP-mediated metabolism by measuring half life; format: ADME
Cytochrome P450 2C19 = Cytochrome P450 2C19 (Homo sapiens, UniProt P33261); assay: Inhibition of recombinant human CYP2C19; format: ADME
[12] = Metabolic stability assessed as human CYP-mediated metabolism by measuring half life; format: ADME
[13] = Metabolic stability assessed as dog UGT -mediated metabolism by measuring half life; format: ADME, Canis lupus familiaris
[14] = Metabolic stability assessed as mouse CYP-mediated metabolism by measuring half life; format: ADME
[15] = Metabolic stability assessed as mouse UGT -mediated metabolism by measuring half life; format: ADME
[16] = Permeability across basolateral to apical side in human Caco2 cells; format: ADME, cell-based; settings: Caco-2, read-out: permeability
[17] = Metabolic stability assessed as human UGT-mediated metabolism by measuring half life; format: ADME
Cytochrome P450 1A2 = target: T5, Cytochrome P450 1A2 (Homo sapiens, UniProt P05177); assay: Inhibition of recombinant human CYP1A2; format: ADME
T5 sequence (P05177 whole entry): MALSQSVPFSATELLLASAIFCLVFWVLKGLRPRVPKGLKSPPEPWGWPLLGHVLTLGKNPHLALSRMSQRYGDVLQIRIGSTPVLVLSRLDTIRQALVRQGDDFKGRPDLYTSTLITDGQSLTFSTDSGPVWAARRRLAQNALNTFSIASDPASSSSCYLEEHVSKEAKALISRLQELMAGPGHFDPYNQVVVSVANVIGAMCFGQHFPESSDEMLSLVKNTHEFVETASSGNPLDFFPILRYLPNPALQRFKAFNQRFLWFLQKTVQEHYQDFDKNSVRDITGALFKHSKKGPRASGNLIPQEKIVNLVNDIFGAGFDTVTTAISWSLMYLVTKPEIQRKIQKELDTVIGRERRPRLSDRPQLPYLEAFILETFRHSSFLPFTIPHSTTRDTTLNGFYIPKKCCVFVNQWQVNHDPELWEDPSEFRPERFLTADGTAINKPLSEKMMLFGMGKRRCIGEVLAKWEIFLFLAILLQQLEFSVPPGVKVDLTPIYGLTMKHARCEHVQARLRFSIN

[18] = Metabolic stability assessed as dog CYP-mediated metabolism by measuring half life; format: ADME, Canis lupus familiaris
Cytochrome P450 2D6 = Cytochrome P450 2D6 (Homo sapiens, UniProt P10635); assay: Inhibition of recombinant human CYP2D6; format: ADME
[19] = Permeability at pH 5.5 by PAMPA; format: ADME; settings: read-out: permeability
Cytochrome P450 2C9 = Cytochrome P450 2C9 (Homo sapiens, UniProt P11712); assay: Inhibition of recombinant human CYP2C9; format: ADME
[20] = Permeability at pH 7.4 by PAMPA; format: ADME; settings: read-out: permeability
[21] = AUC (0 to 24 hrs) in mouse xenografted with human SKOV3 cells assessed in tumor at 20 mg/kg, po qd for 5 days measured upto 24 hrs after dosing; format: ADME, organism-based; set-up: route oral, dose 20 mg/kg, time 5 day; summary of the method: as §3
[22] = Metabolic stability assessed as rat UGT -mediated metabolism by measuring half life; format: ADME
[23] = Permeability across apical to basolateral side in human Caco2 cells; format: ADME, cell-based; settings: Caco-2, read-out: permeability
[24] = Metabolic stability assessed as cynomolgus monkey UGT -mediated metabolism by measuring half life; format: ADME, Macaca fascicularis

T2 sequence (P14902 whole entry): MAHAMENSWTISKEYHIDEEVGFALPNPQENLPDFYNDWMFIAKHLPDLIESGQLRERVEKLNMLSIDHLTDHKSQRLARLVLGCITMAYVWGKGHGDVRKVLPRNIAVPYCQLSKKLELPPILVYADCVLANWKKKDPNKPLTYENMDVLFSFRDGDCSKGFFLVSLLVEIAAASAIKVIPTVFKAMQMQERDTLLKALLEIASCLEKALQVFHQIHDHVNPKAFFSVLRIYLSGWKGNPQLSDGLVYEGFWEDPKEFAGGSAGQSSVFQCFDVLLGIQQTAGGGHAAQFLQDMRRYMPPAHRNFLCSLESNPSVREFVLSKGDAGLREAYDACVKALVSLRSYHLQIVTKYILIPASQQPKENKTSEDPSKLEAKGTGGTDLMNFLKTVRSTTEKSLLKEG
Sequence of Indoleamine 2,3-dioxygenase 1 (Mus musculus, UniProt P28776) (P28776 whole entry): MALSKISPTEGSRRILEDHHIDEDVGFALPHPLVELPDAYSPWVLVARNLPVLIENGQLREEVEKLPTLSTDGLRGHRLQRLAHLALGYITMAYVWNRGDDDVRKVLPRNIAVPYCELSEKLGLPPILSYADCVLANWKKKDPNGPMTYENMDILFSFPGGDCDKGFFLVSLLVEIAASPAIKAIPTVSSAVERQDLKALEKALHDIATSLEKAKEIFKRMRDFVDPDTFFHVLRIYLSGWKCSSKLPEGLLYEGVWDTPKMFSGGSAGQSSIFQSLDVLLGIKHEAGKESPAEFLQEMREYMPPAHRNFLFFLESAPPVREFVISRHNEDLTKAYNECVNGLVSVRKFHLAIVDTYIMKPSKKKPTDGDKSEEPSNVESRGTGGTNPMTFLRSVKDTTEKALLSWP
Sequence of Cytochrome P450 2C9 (P11712 whole entry): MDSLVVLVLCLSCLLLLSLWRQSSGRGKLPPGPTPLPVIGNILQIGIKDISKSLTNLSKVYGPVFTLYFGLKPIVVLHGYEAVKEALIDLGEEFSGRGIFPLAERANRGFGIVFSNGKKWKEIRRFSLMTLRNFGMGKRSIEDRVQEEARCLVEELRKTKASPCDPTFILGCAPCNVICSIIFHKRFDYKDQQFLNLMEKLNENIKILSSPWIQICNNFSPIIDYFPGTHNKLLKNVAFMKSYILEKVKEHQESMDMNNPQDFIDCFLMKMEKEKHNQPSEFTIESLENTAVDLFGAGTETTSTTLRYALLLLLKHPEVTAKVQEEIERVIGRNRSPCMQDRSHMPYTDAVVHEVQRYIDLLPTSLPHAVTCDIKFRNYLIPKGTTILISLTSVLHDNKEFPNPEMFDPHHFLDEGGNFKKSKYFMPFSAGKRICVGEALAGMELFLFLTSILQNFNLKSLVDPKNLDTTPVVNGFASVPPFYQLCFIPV
Sequence of Cytochrome P450 2C19 (P33261 whole entry): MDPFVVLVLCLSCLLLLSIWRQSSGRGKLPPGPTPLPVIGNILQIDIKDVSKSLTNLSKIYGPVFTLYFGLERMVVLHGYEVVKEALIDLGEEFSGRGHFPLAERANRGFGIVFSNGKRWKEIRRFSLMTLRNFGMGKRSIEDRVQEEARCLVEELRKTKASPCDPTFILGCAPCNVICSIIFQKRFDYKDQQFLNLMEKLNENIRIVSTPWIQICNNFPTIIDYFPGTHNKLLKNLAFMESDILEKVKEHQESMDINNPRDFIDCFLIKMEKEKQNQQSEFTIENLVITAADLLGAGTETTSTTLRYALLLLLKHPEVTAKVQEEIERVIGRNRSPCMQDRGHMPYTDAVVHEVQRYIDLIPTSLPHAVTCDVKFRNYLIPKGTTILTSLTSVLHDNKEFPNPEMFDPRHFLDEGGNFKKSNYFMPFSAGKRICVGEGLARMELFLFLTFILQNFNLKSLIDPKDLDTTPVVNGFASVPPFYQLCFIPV
Sequence of Cytochrome P450 2D6 (P10635 whole entry): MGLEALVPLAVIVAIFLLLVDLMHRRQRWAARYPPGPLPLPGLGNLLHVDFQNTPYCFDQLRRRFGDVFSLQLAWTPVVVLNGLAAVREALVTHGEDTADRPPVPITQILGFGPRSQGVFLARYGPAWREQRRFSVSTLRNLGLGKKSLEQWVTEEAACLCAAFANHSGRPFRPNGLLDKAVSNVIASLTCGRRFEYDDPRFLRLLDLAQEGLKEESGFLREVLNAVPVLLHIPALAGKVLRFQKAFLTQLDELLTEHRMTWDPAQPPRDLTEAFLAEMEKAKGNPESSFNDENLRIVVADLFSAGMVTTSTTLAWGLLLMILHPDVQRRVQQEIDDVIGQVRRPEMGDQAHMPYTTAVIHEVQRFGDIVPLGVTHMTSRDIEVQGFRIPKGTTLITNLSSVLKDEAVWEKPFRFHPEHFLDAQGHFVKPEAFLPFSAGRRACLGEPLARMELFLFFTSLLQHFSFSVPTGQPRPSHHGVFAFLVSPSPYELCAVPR
Sequence of Cytochrome P450 3A4 (P08684 whole entry): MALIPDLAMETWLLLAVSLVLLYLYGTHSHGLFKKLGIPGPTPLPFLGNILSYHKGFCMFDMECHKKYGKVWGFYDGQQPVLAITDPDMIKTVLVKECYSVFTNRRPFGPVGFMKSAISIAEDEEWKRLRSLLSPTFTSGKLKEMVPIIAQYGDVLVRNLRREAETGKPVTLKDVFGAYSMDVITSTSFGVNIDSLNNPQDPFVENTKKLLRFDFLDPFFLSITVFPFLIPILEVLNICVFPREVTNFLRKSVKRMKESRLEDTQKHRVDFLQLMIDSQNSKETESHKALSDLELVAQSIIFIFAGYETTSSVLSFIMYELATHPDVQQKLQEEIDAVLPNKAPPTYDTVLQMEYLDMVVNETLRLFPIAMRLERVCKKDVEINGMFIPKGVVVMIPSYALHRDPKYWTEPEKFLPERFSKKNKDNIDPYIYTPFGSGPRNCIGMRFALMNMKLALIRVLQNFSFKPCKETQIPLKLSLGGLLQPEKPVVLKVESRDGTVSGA

SMILES: C[C@@H](C(=O)Nc1ccc(Cl)cc1)[C@H]1CC[C@@H](c2ccnc3ccc(F)cc32)CC1
- EC50 [8]: 2 nM
- inhibition in vivo at 60 mg/kg [9]: 61%
- remaining at 10 min, 0.5 µM [5]: 86%
- AUC at 120 h (in vivo): 34.9 µM·h

SMILES: C[C@@H](c1nc2ncc(Cl)cc2[nH]1)[C@H]1CC[C@@H](c2ccnc3ccc(F)cc32)CC1
- IC50 [1]: 36 nM
- IC50 [2]: 39 nM
- remaining at 10 min, 0.5 µM [3]: 22%
- remaining at 10 min, 0.5 µM [5]: 17%
- remaining at 10 min, 0.5 µM [6]: 67%
- IC50 [7]: 4 nM

SMILES: CCOCC(Nc1nnc(-c2ccc(OC)cc2)o1)[C@H]1CC[C@@H](c2ccnc3ccc(C(F)(F)F)cc32)CC1 (stereo partly specified)
- IC50 [1]: 57 nM
- IC50 [2]: 96 nM
- remaining at 10 min, 0.5 µM [3]: 41%
- remaining at 10 min, 0.5 µM [5]: 53%
- remaining at 10 min, 0.5 µM [6]: 60%
- IC50 [7]: 13 nM

More lines, in order of falling IC50 [1], values ahead:

- Emax (PXR (NR1I2)): > 50%
- IC50 [1]: 148 nM
- IC50 [2]: 459 nM
- remaining at 10 min, 0.5 µM [3]: 39%
- EC50 [4]: > 50000 nM
- remaining at 10 min, 0.5 µM [5]: 88%
- remaining at 10 min, 0.5 µM [6]: 83%
- IC50 [7]: 13 nM
SMILES: CCC(Nc1nnc(-c2ccc(OC)cc2)o1)[C@H]1CC[C@H](Oc2ccnc3ccccc23)CC1 (stereo partly specified)

- half-life [10]: 0.35 h
- IC50 (Cytochrome P450 2C8): 1470 nM
- IC50 [1]: 3 nM
- IC50 (Cytochrome P450 3A4): 1930 nM
- half-life [11]: 1 h
- IC50 (Cytochrome P450 2C19): 1130 nM
- half-life [12]: 0.9 h
- half-life [13]: 1.75 h
- half-life [14]: 0.283 h
- half-life [15]: > 2 h
- Papp B→A [16]: 6.6 ×10⁻⁶ cm/s
- half-life [17]: 1.58 h
- IC50 (Cytochrome P450 1A2): 2550 nM
- half-life [18]: 0.683 h
- IC50 (Cytochrome P450 2D6): 4280 nM
- Papp [19]: 238 ×10⁻⁶ cm/s
- IC50 [2]: 21 nM
- remaining at 10 min, 0.5 µM [3]: 57%
- IC50 (Cytochrome P450 2C9): 242 nM
- Papp [20]: 263 ×10⁻⁶ cm/s
- AUC at 120 h [21]: 43.6 µM·h
- half-life [22]: 1.78 h
- Papp A→B [23]: 11.3 ×10⁻⁶ cm/s
- remaining at 10 min, 0.5 µM [5]: 81%
- remaining at 10 min, 0.5 µM [6]: 81%
- IC50 [7]: 2 nM
- half-life [24]: > 2 h
SMILES: CCC(c1nc2ncc(Cl)cc2[nH]1)[C@H]1CC[C@@H](c2ccnc3ccc(C(F)(F)F)cc32)CC1 (stereo partly specified)
